Screening results from PubChem BioAssay.
Hits are enriched below; roughly 2.3% of the tested compounds scored in any of these assays.
Tb MetRS inh = blocks T. brucei methionyl-tRNA synthetase activity | purified T. brucei MetRS, ATP depletion, Kinase-Glo luminescence | inhibition, % at 11.9 µM | 360,000 tested, 0.4% active | AID 624268;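 active means inhibition above a per-plate cutoff of the control wells' mean inhibition plus 3 SD, cut at about 5.5% in these data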;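 further: 0% = DMSO wells median and 100% = median of wells with control inhibitor compound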
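Test system – parasite MetRS enzyme · Reagent – substrates ATP, L-methionine and bulk Escherichia coli tRNA · Doses – 11.9 µM compound single dose, 0.9% DMSO · Times – 15 min enzyme-compound preincubation, 2 h reaction, 10 min detection, 25 °C · Signal – Kinase-Glo luminescence, ATP depletion format · Controls – DMSO-only wells as low control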
ADAM17 inh = ADAM17 inhibition, QFRET primary screen. P78536. recombinant ADAM17, EDANS/DABCYL FRET peptide cleavage. inhibition, % at 6.95 µM. 370,000 tested, 0.83% active;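 active means inhibition above the mean of compounds lying between control limits plus 3 SD, set per campaign, cut at about 8.5% in these data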;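 further: 0% = DMSO-only wells as the low control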
ADAM10 inh = ADAM10 inhibition, QFRET primary screen. O14672. recombinant ADAM10, EDANS/DABCYL FRET peptide cleavage, 3 h. inhibition, % at 7 µM. 370,000 tested, 0.62% active;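 active means inhibition above a per-campaign cutoff equal to the mean of compounds falling between control-based bounds plus 3 SD, cut at about 20% in these data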;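 further: 0% = DMSO wells while the 100% control is not disclosed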
PLCg1 inh = PLC-gamma1 (human) inhibition, primary screen; P19174; purified PLC-gamma1, fluorogenic substrate, fluorescence; inhibition, % at 12.2 µM; 370,000 tested, 0.84% active; in the data active means inhibition above about 9.5%
PLCb3 inh = inhibitors of human phospholipase C beta3; Q01970; Purified PLC-beta3, fluorogenic substrate, fluorescence; inhibition, % at 12.2 µM; 370,000 tested, 0.18% active; in the data active means inhibition above about 11%;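 further: 0% = median of compound wells on plate and 100% = full blocker control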
Tb MetRS conf = Trypanosoma brucei MetRS inhibition confirmed; shares compounds with Tb MetRS inh; T. brucei MetRS enzyme, luminescence (ATP depletion); inhibition, % at 11.9 µM; 1,400 tested, 93% active; AID 624412; in the data active means inhibition above about 7%
Jurkat tox = counter-screen for T. brucei MetRS inhibitors: Jurkat cell cytotoxicity; inhibition, % at 8.3 µM; Jurkat cells viability, ATP luminescence; 1,400 tested, 12% active; shares compounds with Tb MetRS inh; in the data active means inhibition above about 15%;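 further: 0% = vehicle and 100% = reference inhibitor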
TbMetRS FP orth = orthogonal test for Trypanosoma brucei MetRS inhibitors | shares compounds with Tb MetRS inh | purified T. brucei MetRS, fluorescence polarization | inhibition, % at 11.9 µM | 1,400 tested, 44% active | AID 651607; in the data active means inhibition above about 17%;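 further: 0% = vehicle wells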
* marks the source's active call; other numbers are inactive results.

How did O=C(c1cc(COc2c(F)cccc2F)on1)N1CCC(c2ccccc2F)C1 (configuration not stated) do in these assays?
Tb MetRS inh: -0.1; ADAM17 inh: 4.7; ADAM10 inh: 12.0; PLCg1 inh: 2.3; PLCb3 inh: 3.3

How did CC1(O)C(=O)C2(C)C=CC1C1C(=O)N(c3ccccc3)C(=O)C12 (configuration not stated) do in these assays?
ADAM17 inh: -5.0; ADAM10 inh: -4.8; PLCg1 inh: 0.2; PLCb3 inh: 0.9

What do the screens show for `COc1ccccc1C(=O)Nc1nc(-c2ccc(S(=O)(=O)N3CCOCC3)cc2)cs1`?
Tb MetRS inh: -0.2; ADAM17 inh: 3.3; ADAM10 inh: -7.7; PLCg1 inh: -21.9; PLCb3 inh: -26.1

What do the screens show for `COCCN(CCOC)C(=O)c1ccc(NS(=O)(=O)c2ccc3[nH]c(=O)[nH]c3c2)cc1`?
Tb MetRS inh: -0.4; ADAM17 inh: -1.4; ADAM10 inh: -3.0; PLCg1 inh: -1.5; PLCb3 inh: -4.4

Results for O=C(CSc1nc2ccc(Cl)cc2[nH]1)NCCc1ccc(Cl)cc1 ?
Tb MetRS inh: 62.5*; ADAM17 inh: 2.2; ADAM10 inh: -3.4; PLCg1 inh: -1.1; PLCb3 inh: 1.7; Tb MetRS conf: 72.1*; Jurkat tox: 5.1; TbMetRS FP orth: 41.0*

Results for N/N=C(/Cc1nc2ccccc2[nH]1)c1ccc([N+](=O)[O-])cc1 ?
Tb MetRS inh: 6.0*; ADAM17 inh: 2.4; ADAM10 inh: 3.0; PLCg1 inh: -6.4; PLCb3 inh: -4.8; Tb MetRS conf: 87.6*; Jurkat tox: -0.4; TbMetRS FP orth: 66.0*

How did Cc1cc(Cl)ccc1OCCCC(=O)NCCc1nnc2ccccn12 do in these assays?
Tb MetRS inh: 7.2*; ADAM17 inh: -1.8; ADAM10 inh: 1.4; PLCg1 inh: 0.0; PLCb3 inh: -5.5; Tb MetRS conf: 13.8*; Jurkat tox: -4.0; TbMetRS FP orth: 5.4

Results for COC(=O)CCC(NS(=O)(=O)OCC(Cl)(Cl)Cl)c1ccccc1 (configuration not stated) ?
Tb MetRS inh: -0.3; ADAM17 inh: -3.2; ADAM10 inh: 1.7; PLCg1 inh: -0.5; PLCb3 inh: 1.3

How did COC(=O)[C@]1(CNC(=O)NCCc2ccc(OC)c(OC)c2)CC(=O)N(C)[C@@H]1c1ccccc1 do in these assays?
ADAM17 inh: 4.8; ADAM10 inh: 5.9; PLCg1 inh: 4.3; PLCb3 inh: 4.5

What do the screens show for `O=C(C/C=N\OCc1ccc([N+](=O)[O-])cc1)Nc1ccc(Cl)cc1`?
Tb MetRS inh: 74.1*; ADAM17 inh: 1.5; ADAM10 inh: 9.1; PLCg1 inh: -5.8; PLCb3 inh: -3.8; Tb MetRS conf: 101.1*; Jurkat tox: -3.0; TbMetRS FP orth: 80.3*

What do the screens show for `O=C1C=C(c2ccc(C(=O)O)cc2)C[C@@H](c2ccc(F)cc2)C1`?
Tb MetRS inh: -0.3; ADAM17 inh: -3.3; ADAM10 inh: -3.0; PLCg1 inh: -1.7; PLCb3 inh: -3.1

How did Cc1ccc(Nc2nc3ccccc3[nH]2)nc1 do in these assays?
Tb MetRS inh: 8.1*; ADAM17 inh: -0.5; ADAM10 inh: -8.7; PLCg1 inh: 0.7; PLCb3 inh: 0.5; Tb MetRS conf: 25.7*; Jurkat tox: -1.2; TbMetRS FP orth: 13.3

What do the screens show for `COc1cc(NC(=O)C2CCCN(S(=O)(=O)c3cccs3)C2)cc(OC)c1` (configuration not stated)?
ADAM17 inh: 4.4; ADAM10 inh: -7.6; PLCg1 inh: -1.6; PLCb3 inh: 0.7

How did COCCNC(=O)CS(=O)Cc1nc(-c2ccccc2C)oc1C (configuration not stated) do in these assays?
Tb MetRS inh: 59.2*; ADAM17 inh: 0.8; ADAM10 inh: -1.6; PLCg1 inh: -2.1; PLCb3 inh: 0.3; Tb MetRS conf: 2.8; Jurkat tox: -2.6; TbMetRS FP orth: 4.8

What do the screens show for `Cc1cc(C)n(-c2ccc([N+](=O)[O-])cc2)n1`?
Tb MetRS inh: -0.6; ADAM17 inh: 3.2; ADAM10 inh: 2.9; PLCg1 inh: 6.1; PLCb3 inh: 5.3
